# Screening results: PubChem BioAssay, Broad Institute
# This excerpt belongs to a sample that is enriched for hits.
# S100A4 inh HTS = inhibitors of S100A4-myosin IIA peptide binding, primary screen, biochemical, fluorescence polarization, TAMRA-MyoIIA peptide; Protein S100-A4 (Homo sapiens), P26447; inhibition, % at 10.7 µM; actives 0.14% (n = 360,000);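 active means mean inhibition of at least 70% across replicates, with every replicate also reaching that level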
#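 Material: S100A4 monomer (human). Medium: Calcium-containing HEPES buffer, pH 7.2. Probe or stimulus: labelled myosin peptide probe, 5 nM. Compound dosing: one concentration per compound. Timing: polarization read 5 min after assay mix addition, stable 5–60 min. Benchmarks: DMSO as neutral control, TFP as positive control.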
# FGF22 binding = binders of human FGF22 protein, primary screen, FGF22 synaptogenesis inhibitor project, biophysical, thermal shift, single point; AID 651658, 2012; activity (Tm shift, normalised), % at 9.99 µM; Fibroblast growth factor 22 (Homo sapiens), Q9HCT0; recombinant FGF22 thermal shift, SYPRO orange fluorescence; percent of sucrose octasulfate shift, DMSO zero; actives 1.5% (n = 340,000);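 active means mean Tm shift, scaled 0 neutral to 100 positive control, at about 1.3% or above, every replicate too, limit read from the data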
# PDI inh = inhibitors of human PDI, primary screen, biochemical, turbidity, single point, plate reader | AID 588391, 2011 | inhibition, % at 10 µM | actives 0.052% (n = 350,000) | Protein disulfide-isomerase (Homo sapiens), P07237 | PDI insulin aggregation turbidity, A650, 90 min;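 active means mean inhibition across replicates of 30% or more, whatever share of single replicates reach that level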
# Target sequence (P07237 whole entry, looked up): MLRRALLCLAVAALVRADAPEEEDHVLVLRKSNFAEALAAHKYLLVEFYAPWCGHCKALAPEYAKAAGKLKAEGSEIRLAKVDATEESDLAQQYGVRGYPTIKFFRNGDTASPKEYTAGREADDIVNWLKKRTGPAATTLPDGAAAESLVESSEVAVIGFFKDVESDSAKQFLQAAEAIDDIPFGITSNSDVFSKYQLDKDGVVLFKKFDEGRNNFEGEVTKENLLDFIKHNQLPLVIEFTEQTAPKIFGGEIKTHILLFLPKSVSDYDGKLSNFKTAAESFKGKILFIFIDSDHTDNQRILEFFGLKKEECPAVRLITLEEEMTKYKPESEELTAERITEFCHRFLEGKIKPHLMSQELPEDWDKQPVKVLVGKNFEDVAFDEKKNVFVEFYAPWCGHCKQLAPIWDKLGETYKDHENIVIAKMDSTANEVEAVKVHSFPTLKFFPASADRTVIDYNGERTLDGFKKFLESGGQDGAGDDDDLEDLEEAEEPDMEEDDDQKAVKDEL
# ERAP1 inh = human ERAP1 aminopeptidase inhibitors, primary screen, biochemical, single point, plate reader. recombinant ERAP1, Leu-AMC fluorescence, 60 min. inhibition, % at 10.7 µM. actives 0.15% (n = 340,000). AID 652197, 2013;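 active means mean replicate inhibition of at least 30%, or all replicates individually reaching that 30% level; inactive means mean below 30% and not every replicate reaching it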;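 further: 0% = neutral control wells and 100% = L-leucinethiol positive control wells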
# ERp5 block = inhibitors of ERp5-driven insulin aggregation, primary screen, biochemical, turbidity, absorbance 650 nm, single point. 90 min. inhibition, % at 9.99 µM. actives 0.05% (n = 350,000). AID 651711, 2012;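 active means mean replicate inhibition above about 25%, with every replicate also reaching it, limit read from the data, passing the limit was not always enough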
# * hit, by the source's call; . = no result shown; + = active, no number.
SMILES,S100A4 inh HTS,FGF22 binding,PDI inh,ERAP1 inh,ERp5 block
NC(=O)CC(NC(=O)Cc1ccc(Br)cc1)c1ccc(NCc2ccc(F)cc2)c([N+](=O)[O-])c1 (configuration not stated),-1.1,43.6*,1.3,4.4,-9.5
COc1ccc2c(c1)CC/C2=N\OC(=O)c1ccccc1C,1.8,0.5,-5.2,1.4,-2.4
O=C(CSc1ccc2nnc(-c3ccccn3)n2n1)N1CCOCC1,7.5,43.8*,3.5,.,1.2
O=C(NC(=S)Nc1cccc2ncccc12)c1ccco1,-8.2,-0.3,9.6,-6.0,2.3
Cc1ccccc1S(=O)(=O)NCC[C@H]1CC[C@H](NC(=O)C2CCC2)[C@H](CO)O1,102.1*,-0.2,.,-3.0,-13.1
Cc1ccc(S(N)(=O)=O)c(C)c1N1CCCC1=O,-12.1,43.8*,3.4,0.6,0.8
CS/C(=N\S(=O)(=O)c1cccs1)Nc1ccc(F)c(Cl)c1,-3.5,1.3*,-3.5,1.4,5.1
Cc1cccc(C(C)C)c1NC(=O)CN(C)Cc1cccc(F)c1,-3.1,43.5*,3.6,-0.5,-3.9
COc1ccc(C(=O)O)cc1S(N)(=O)=O,1.9,0.6,1.2,-0.7,-13.8
CCC(=O)Nc1ccc(NC(=O)c2ccco2)cc1,1.3,-0.1,0.8,9.5,8.8
O=C(CSc1nc2ccccc2s1)NCc1ccc2c(c1)OCO2,.,.,-1.4,.,.
CCN1/C(=C\c2ccc3cc(C)ccc3[n+]2CC)Sc2cc(C)c(C)cc21,-39.2,0.1,-1.6,15.0,7.3
C[C@]12CC(O)C3C(CCC4=CC(=O)CC[C@@]43C)C1CCC2c1csc(-c2ccccc2)n1 (some centres not stated),-5.3,-0.1,21.6,0.2,2.5
CCC(=O)N(C)C[C@H]1Oc2ncc(C#Cc3ccncc3)cc2C(=O)N([C@@H](C)CO)C[C@H]1C,-5.1,0.4,.,0.4,6.9
O=C(Nc1ccc(S(=O)(=O)N2CCCCC2)cc1)C1CC(=O)N(Cc2ccccc2)C1 (configuration not stated),+,-0.1,9.1,-1.4,8.9
COC(=O)c1cccc(S(=O)(=O)N2CCC(NC(=O)Nc3cccc(F)c3)CC2)c1,.,.,2.5,.,.
OC1(CC#CCN2CCCCC2)c2ccccc2-c2ccccc21,-11.2,0.1,-0.2,-7.0,3.3
COC(=O)c1ccc(NC(=O)C2CCCN(S(C)(=O)=O)C2)cc1 (configuration not stated),2.7,42.9*,-17.1,5.1,2.5
CCc1nc(CN2CCCC(C(=O)c3ccc4c5c(cccc35)CC4)C2)c(C)[nH]1 (configuration not stated),-5.4,43.5*,18.6,-6.3,2.3
Cc1cccc(-c2nc(CC(=O)Nc3cccc(S(=O)(=O)NC4=NCCC4)c3)cs2)c1,-6.8,-0.5,7.9,0.4,3.0
CCc1n[nH]c(=S)n1N=C1CCC(C)CC1 (configuration not stated),-4.6,43.0*,7.1,1.1,-2.2
CCc1nc2oc3ccc(C)cc3c(=O)c2cc1C(=O)OC,-5.2,-0.2,-13.6,-0.3,-4.5
Cc1cc(=O)oc2c(CN3CCCC3)c(O)c(Cl)cc12,16.7,0.0,1.1,114.5*,-0.7
CCOc1cc(/C=C2\CCCc3c2nc2ccccc2c3C(=O)O)ccc1OC,80.0*,-0.1,-16.1,3.5,-1.8
CC(C)(C)c1ccc(CC(=O)N2CCC2(C)C(=O)NS(=O)(=O)c2ccccc2C(F)(F)F)cc1 (configuration not stated),1.3,0.7,1.7,2.8,-1.7
SMILES,S100A4 inh HTS,FGF22 binding,PDI inh,ERAP1 inh,ERp5 block
CO[C@@H]1CN(C)C(=O)c2cc(NC(=O)c3nc4ccccc4s3)ccc2OC[C@@H](C)N(Cc2ccncc2)C[C@H]1C,6.5,-0.4,.,0.9,-8.9
CCN1/C(=C/c2ccc3cc(C)cc(C)c3[n+]2CC)Sc2cc(C)ccc21,15.6,0.1,-2.1,34.9*,7.2
COC(=O)C1=C(C(C)=O)C(c2ccc(C)cc2)n2nnnc2N1 (configuration not stated),.,.,-37.5,.,.
OC(C1=CC(=Cc2ccncc2)c2ccccc21)c1ccncc1 (configuration not stated),-1.2,43.2*,-1.8,6.7,-0.4
c1ccc(COc2ncnc3c2ncn3CCCNCc2ccccn2)cc1,4.5,0.4,-6.4,.,7.9
CCC(=O)Nc1ccc2c(c1)OC[C@H](C)N(C(=O)c1cnccn1)C[C@@H](C)[C@@H](OC)CN(C)C2=O,4.4,.,.,-1.5,-0.9
